Screening data from PubChem BioAssay.
Only some compounds are listed: those with a hit (about 1.4% of all), similar ones and a draw of the others.
thrombin 1536: inhibitors of human thrombin; P00734; alpha-thrombin, Boc-VPR-AMC fluorogenic substrate cleavage; inhibition, % at 5 µM; 220,000 tested, 0.26% active; AID 1046;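 active means inhibition at or above 40%; inactive means inhibition below 40%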;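 further: 0% = enzyme with no compound and 100% = wells without enzyme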
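Test system: human alpha-thrombin; medium: pH 7.5 Tris-saline with Tween 20; times: reaction at room temperature; signal: AMC fluorescence at 355 nm excitation and 460 nm emission; also added: Boc-VPR-AMC substrate, 15 µM final; dosing: one concentration per compound, 5 µM, with 0.2% DMSO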
KLK5 inh: blocks human kallikrein 5 protease activity | Q9Y337 | recombinant hK5, fluorogenic AMC substrate cleavage | inhibition, % at 5 µM | 210,000 tested, 0.59% active | AID 873;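 active means inhibition of 40% or more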;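 further: 0% = enzyme controls without compound and 100% = no-enzyme blanks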
m-calpain inh: blocks pig calpain II enzyme activity. purified calpain II, fluorogenic peptide substrate, 30 min. inhibition, % at 16 µM. 220,000 tested, 0.37% active. AID 1236;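 active means inhibition above about 50%, limit read from the data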
FXIa inh: factor XIa (human) inhibition | AID 798 | inhibition, % at 5 µM | 220,000 tested, 0.14% active | purified FXIa, Boc-Glu-Ala-Arg-AMC fluorogenic substrate | P03951;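 active means inhibition of at least 40%; inactive means inhibition below 40%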;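 further: fluorescence of freed AMC excited at 355 nm; 0% = enzyme without compound and 100% = no enzyme blank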
Target sequence (P03951 19-387 limits assumed): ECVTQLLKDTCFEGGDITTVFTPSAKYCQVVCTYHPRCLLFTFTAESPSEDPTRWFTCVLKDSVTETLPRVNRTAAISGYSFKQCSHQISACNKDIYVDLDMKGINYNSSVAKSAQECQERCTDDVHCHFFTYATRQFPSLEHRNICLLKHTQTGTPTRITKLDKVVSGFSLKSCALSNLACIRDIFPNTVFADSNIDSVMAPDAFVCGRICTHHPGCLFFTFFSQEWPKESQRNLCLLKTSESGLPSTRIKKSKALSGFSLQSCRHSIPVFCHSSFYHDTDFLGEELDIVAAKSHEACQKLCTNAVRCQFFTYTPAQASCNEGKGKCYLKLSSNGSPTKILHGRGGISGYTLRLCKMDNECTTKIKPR
Target sequence (P03951 388-625 limits assumed): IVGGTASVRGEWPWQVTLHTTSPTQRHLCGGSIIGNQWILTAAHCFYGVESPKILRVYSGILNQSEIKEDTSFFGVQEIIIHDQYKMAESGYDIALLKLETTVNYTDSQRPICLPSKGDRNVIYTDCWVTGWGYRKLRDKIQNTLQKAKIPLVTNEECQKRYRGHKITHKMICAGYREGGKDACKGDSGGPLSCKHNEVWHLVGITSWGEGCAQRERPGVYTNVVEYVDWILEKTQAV
FXIIa inh: factor XIIa (human) inhibition | inhibition, % at 5 µM | purified FXIIa, Boc-QGR-AMC fluorogenic substrate, 2 h | 220,000 tested, 0.3% active; in the data active means inhibition above about 40%;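 further: 0% = enzyme with no compound and 100% = blank without enzyme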
Furin inhibitor: blocks human furin protease activity. P09958. purified furin, fluorogenic substrate cleavage. inhibition, % at 20 µM or 30 µM. 220,000 tested, 0.061% active; in the data active means inhibition above about 25%
* = called active by the depositor; · = no result given.

SMILES | thrombin 1536 | KLK5 inh | m-calpain inh | FXIa inh | FXIIa inh | Furin inhibitor
Cc1ccsc1C(=O)NCCC(c1ccccc1)c1ccccc1 | 17 | 35 | 47 | 17 | 48* | -15
C=C(C)CSc1nnc(-c2ccc(OC)cc2)n1N | 15 | 45* | 6 | 3 | 16 | -16
CCCNC(=O)C1CCN(S(=O)(=O)c2ccc(-c3nn[nH]n3)cc2)CC1 | 3 | -23 | -13 | 8 | 8 | -20
O=C(Nc1ccc(Cc2ccncc2)cc1)c1ccc(S(=O)(=O)N2CCCC2)cc1 | -3 | -13 | 14 | -9 | 0 | -18
N#Cc1ccccc1NC(=O)COC(=O)COc1ccccc1[N+](=O)[O-] | 42* | 2 | -18 | 3 | 14 | -14
Cc1sc2ncnc(SC(C)C(=O)N3c4ccccc4Sc4ccccc43)c2c1C (stereo not given) | -1 | -6 | -42 | -12 | 3 | -14
Nc1ccccc1Nc1ccncc1[N+](=O)[O-] | -8 | -2 | -2 | -3 | -11 | -22
O=C(Nc1cccc(Cl)c1)c1cc(F)cc2c1OCOC2 | -2 | -2 | -1 | 0 | 8 | -15
O=[N+]([O-])c1cc(C(F)(F)F)ccc1NCCc1c[nH]c2ccccc12 | -8 | -5 | 50* | 20 | 25 | -7
NCCc1c(-c2ccccc2)n(-c2ccccc2)c2ccccc12 | -4 | 0 | -41 | -3 | 6 | -18
C=CCNC(=S)N/N=C/c1cccc([N+](=O)[O-])c1 | · | 0 | 64* | 8 | 9 | -25
O=C(CCC(=O)N/N=C/c1ccc(Br)s1)NCc1ccccc1 | 29 | 20 | 20 | 10 | 44* | -3
O=[N+]([O-])c1nn(-c2cccc(Cl)c2)n(O)c1=NCc1cccnc1 | 17 | 75* | 22 | 12 | 17 | -1
CN(C)c1cccc2c1c(NC(=O)c1ccc(Cl)cc1)nn2C | 4 | -4 | -3 | 1 | 11 | -9
O=C(NCC(c1cccnc1)N1CCN(c2ccccc2)CC1)OCc1ccccc1 (stereo not given) | 2 | 1 | -11 | 5 | 17 | -20
COc1ccc(N2CC(C(=O)Nc3ccc(S(=O)(=O)Nc4nc(C)cc(C)n4)cc3)CC2=O)cc1 (stereo not given) | 1 | 0 | -17 | 3 | 11 | -20
O=C(NNC(=O)C(c1ccccc1)c1ccccc1)c1cccs1 | 104* | 56* | 26 | 19 | 25 | -9
O=C(O)CP(=O)(c1ccccc1)c1ccccc1 | 10 | 42* | 1 | 2 | 18 | -38
O=C(c1cnc2sccn2c1=O)N(Cc1ccccc1)c1ccccn1 | -8 | 6 | 85* | -10 | 6 | -13
O=C(c1cccc(Cl)c1)N1CCN(Cc2ccncc2)CC1 | -2 | -24 | -2 | 5 | 13 | -21
CC(C)C(=O)NC(=S)Nc1ccc(S(=O)(=O)Nc2ccccc2)cc1 | 23 | 43* | 38 | 3 | -1 | -18
FC(F)Sc1nc2ccccc2[nH]1 | -9 | 0 | -5 | -1 | 15 | -13
Cc1nc(NCCc2ccc(F)cc2)c(C#N)c(C)c1[N+](=O)[O-] | -13 | -8 | -13 | -2 | 4 | -16
CC(C)CC(=O)O/N=C1\C(=O)N(Cc2ccc(Cl)cc2)c2ccc([N+](=O)[O-])cc21 | 3 | 6 | -15 | 2 | 1 | -18
Cc1cc(C(=O)Nc2ccc(N3CCCC3)c(Cl)c2)ccc1[N+](=O)[O-] | -1 | -8 | 50* | 4 | 16 | 0
SMILES | thrombin 1536 | KLK5 inh | m-calpain inh | FXIa inh | FXIIa inh | Furin inhibitor
O=S(=O)(CC(c1ccccc1)N1CCCCC1)c1ccc(Cl)cc1 (stereo not given) | 6 | 48* | 20 | 5 | 16 | -9
CCSc1ccc(C(=O)NCC(=O)O)cc1 | -3 | -2 | -16 | 0 | 5 | -22
COC(=O)c1sc(N2C(=O)C(O)=C(C(=O)c3ccc(C)o3)C2c2ccc(F)cc2)nc1C (stereo not given) | 20 | 51* | -100 | 23 | 6 | -12
Cc1nc(Sc2ccccc2)c(C#N)cc1-c1ccccc1 | -2 | -15 | 15 | 2 | 18 | -10
CCOC(=O)CNC(=O)Cc1ccc(OC)cc1 | 12 | 25 | -2 | 19 | 43* | 6
O=C(CCOc1ccccc1F)N1CCN(c2ccccc2O)CC1 | 3 | -12 | 17 | -3 | 2 | -3
Cc1c(-c2cccs2)[n+](=O)c2c(n1[O-])CCC2 | 40* | 60* | 14 | 17 | 34 | -18
Cn1c(=O)cc(OCC(=O)NC2CCCCC2)c2ccccc21 | 8 | -15 | 0 | 13 | 8 | 0
